Compound activity deposited in PubChem by several laboratories.
Mdm2 ligase inh: MDM2-luciferase reporter signal enhancers, primary screen, MDM2 E3 ligase inhibitor project, cell-based, luminescence, 1536-well. E3 ubiquitin-protein ligase Mdm2 (Homo sapiens), Q00987. signal enhancement, % at 5 µM. AID 1230, 2008. cell-based MDM2 ubiquitination luciferase reporter, 2 h; 0 = plate control, 100 = twice control, blank-subtracted. 210,000 tested, 0.11% active;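 active = signal enhancement of 30% or more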;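 note: luminescence tracks abundance of the self-degrading MDM2-luciferase fusion protein; higher signal means inhibition of MDM2 E3 ligase activity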
Target sequence (Q00987 whole entry, looked up, the tested form may be a part): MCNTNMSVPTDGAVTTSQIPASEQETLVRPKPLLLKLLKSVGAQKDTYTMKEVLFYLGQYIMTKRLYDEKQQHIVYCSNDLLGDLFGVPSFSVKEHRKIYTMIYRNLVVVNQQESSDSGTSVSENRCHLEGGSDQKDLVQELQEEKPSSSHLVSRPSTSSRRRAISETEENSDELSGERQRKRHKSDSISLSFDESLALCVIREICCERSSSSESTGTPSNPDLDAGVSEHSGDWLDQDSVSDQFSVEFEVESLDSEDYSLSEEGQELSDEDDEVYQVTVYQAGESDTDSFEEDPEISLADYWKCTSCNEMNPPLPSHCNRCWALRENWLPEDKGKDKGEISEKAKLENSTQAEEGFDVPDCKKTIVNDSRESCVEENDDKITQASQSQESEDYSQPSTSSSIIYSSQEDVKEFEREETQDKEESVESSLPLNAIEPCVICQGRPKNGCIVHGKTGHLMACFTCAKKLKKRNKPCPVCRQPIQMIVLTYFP
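Test system: stable mammalian line carrying autodegrading MDM2–luciferase fusion reporter; quantity: 2000 cells in each well; times: 4 h cell settling then 2 h compound exposure, 37 °C; detection: luminescence with SteadyLite reagent, 15 min at room temperature; evaluation: percent signal gain over controls, blank-subtracted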
S1P3 antag-1: S1P3 receptor antagonists, primary screen, cell-based; Sphingosine 1-phosphate receptor 3 (Homo sapiens), Q99500; CHO S1P3 NFAT-BLA reporter, FRET fluorescence, antagonist mode; inhibition, % at 4.98 µM; 170,000 tested, 0.27% active;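 active = inhibition above the plate cutoff, the mean inhibition of test wells on that plate plus 3 SD, cut at about 28% in these data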;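 note: cells challenged with S1P at its EC80 of 0.8 µM; blue over green emission ratio from cleaved BLA substrate after 4 h stimulation; 0% = S1P-stimulated wells and 100% = unstimulated DMSO-only wells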
Hsp70 activator: Hsp70 transcriptional activators, primary screen, cell-based, HeLa, Hsp70 promoter luciferase, luminescence, 10 µM | HeLa Hsp70 promoter luciferase reporter; scaled: vehicle 0, proteasome-inhibitor control 100% | activation, % at 10 µM | 200,000 tested, 0.04% active;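 active = activation above the mean across all tested compounds plus 3 SD, cutoff set per campaign, cut at about 5.5% in these data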;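 note: 100% = MG132 at 30 µM as the positive control and 0% = DMSO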
CHOP inhibitor: inhibitors of CHOP promoter induction, primary screen, cell-based, unfolded protein response, luciferase reporter; inhibition, % at 10 µM; CHO-K1 CHOP-promoter luciferase, tunicamycin-induced, 15-18 h; 220,000 tested, 3.8% active;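 active = compounds that reduced the stress-induced luciferase reporter signal by more than about 70% of percent inhibition, limit read from the data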;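 note: 0% = tunicamycin plus vehicle and 100% = wells without tunicamycin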
S1P3 antag-2: S1P3 receptor antagonists, retest, confirmation, cell-based. shares compounds with S1P3 antag-1. CHO S1P3 NFAT-BLA reporter, FRET, antagonist mode. inhibition, % at 4.98 µM. 240 tested, 30% active;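 active = inhibition above the hit threshold that was computed for the earlier primary screen, cut at about 30% in these data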;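 note: 0% = S1P-stimulated wells and 100% = unstimulated DMSO-only wells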
* = called active by the depositor; . = not tested or not shown. Sampled rows, rich in hits. Any-hit rate of the full collection: about 4%.

SMILES | Mdm2 ligase inh | S1P3 antag-1 | Hsp70 activator | CHOP inhibitor | S1P3 antag-2
COc1ccc(NC(=S)N(C)CC2COc3ccccc3O2)cc1 (configuration not stated) | -8 | -8 | 0 | -11 | .
COc1ccc(C(=O)NCc2ccc(-n3cccc3)cc2)cc1OC | -3 | 41* | 0 | 6 | -15
C=CCNCCCOc1ccc(Cl)cc1C(C)(C)C | -12 | 2 | 0 | 72* | .
COC(=O)c1sccc1NC(=O)C1CC(C)=C(C)CC1C(=O)O (configuration not stated) | -8 | -4 | . | -4 | .
CCOC(=O)C1=C(C)N=C2SC(C)C(=O)N2C1c1cccc(F)c1 (configuration not stated) | -9 | . | 0 | 47 | .
O=[N+]([O-])c1ccc(/C=C/C2=NN(c3ccccc3)C(c3ccco3)C2)o1 (configuration not stated) | -8 | 38* | 0 | 3 | 9
Cc1ccc(Oc2ccc(C=O)cn2)cc1 | -12 | 34* | 0 | -5 | -19
O=C(Nc1cc(Cl)ccc1N1CCOCC1)c1cccnc1Cl | 9 | -28 | . | 3 | .
c1ccc2c(c1)ncn2CCCCOc1ccc2c(c1)CCC2 | -2 | . | 0 | 70* | .
COC(=O)C1C(=O)OC(C)(C)C1C(C)C(=O)c1ccccc1 (configuration not stated) | -13 | . | 1 | -1 | .
CC1C(c2ccccc2)N(C)C(c2ccccc2)CC1(O)c1ccc(F)cc1 (configuration not stated) | -11 | 31* | 0 | 85* | 48*
C/C(=N\Nc1ccc([N+](=O)[O-])cc1)c1ccc(O)cc1 | -5 | 34* | 0 | 15 | 27
O=C(CN1C(=O)CC(c2ccccc2)S(=O)(=O)c2ccccc21)N1CCCCC1 (configuration not stated) | -13 | 5 | 0 | 4 | .
COc1ccc(NC(=O)C(OC)c2ccccc2)cc1Cl (configuration not stated) | -4 | 16 | 0 | -4 | .
N#Cc1c(NC(=O)/C=C/c2ccco2)sc2c1CCCC2 | -3 | 29* | 2 | 23 | 29*
Cc1nc(Nc2ccc(Cl)cc2Cl)sc1C(=O)Nc1ccccc1 | -14 | 3 | 0 | 68 | .
S=C(NCc1ccccc1)Nc1ccc(Cl)cc1 | 0 | 5 | 0 | -15 | .
CCc1ccc(NC(=O)C(CC)c2ccccc2)cc1 (configuration not stated) | -7 | 29* | 0 | 23 | 22
CCOC(=O)N1CCC(N(CCN(C)C)C(=S)Nc2cc(Cl)cc(Cl)c2)CC1 | -8 | 29* | 0 | 17 | 9
COC(=O)c1scc2c(=O)cc(C(F)(F)F)[nH]c12 | -5 | 32* | . | -6 | 24
Cc1c2c(nc3ccccc13)OCC2 | . | 2 | 0 | 3 | .
Cc1ccc(NC(=O)C(C)c2ccc([N+](=O)[O-])cc2)cc1Cl (configuration not stated) | -13 | 49* | -1 | 44 | 48*
CCN(CC)CCC(c1ccc(N(C)C)cc1)c1c(OC)cc(OC)c2c(-c3ccccc3)cc(=O)oc12 (configuration not stated) | -8 | . | . | 24 | .
CC(/C=N/NC(=O)Cc1cccs1)=C\c1ccccc1 | -9 | -35 | 0 | 51 | .
CC1CCN(Cc2nnnn2-c2cccc([N+](=O)[O-])c2)CC1 | -6 | 12 | 0 | 44 | .
SMILES | Mdm2 ligase inh | S1P3 antag-1 | Hsp70 activator | CHOP inhibitor | S1P3 antag-2
O=C(/C=C\Nc1ccccn1)c1ccccc1 | -90 | 13 | 0 | 28 | .
C1=C(CCNc2ncnc3c2[nH]c2ccccc23)CCCC1 | -42 | 41* | 0 | 80* | 28
CC(C)(C)NC(=S)N/N=C\c1ccc(-c2ccc([N+](=O)[O-])cc2)o1 | -1 | 70* | . | -4 | 73*
Cc1ccc(NC(=O)COC(=O)C2CC(=O)N(Cc3ccccc3)C2)cc1F (configuration not stated) | -13 | 1 | 0 | 16 | .
NC(=O)NC(=O)COC(=O)c1ccc(OC(F)F)cc1 | -11 | -4 | 0 | 17 | .
CCC(Sc1nc2ccc(C)cc2[nH]1)C(=O)O (configuration not stated) | -16 | . | 0 | 19 | .
CN(C)c1ccc(/C=C2\SC(=O)N(CC(O)Cn3c4ccccc4c4ccccc43)C2=O)cc1 (configuration not stated) | -19 | -13 | 0 | 32 | .
O=C(Nc1ccc(F)cc1F)c1c(C(F)(F)F)ccnc1Oc1ccc(Cl)cc1 | -3 | 44* | . | 23 | 55*
CNc1ccc(Br)cc(C(=O)/C=C/c2cc(OC)ccc2OC)c1=O | -2 | . | 1 | -32 | .
CO/N=C/CC(=O)c1cnc(-c2ccccc2)s1 | -33 | -32 | 0 | 13 | .
O=C(Nc1ccc(Cl)cc1)Nc1ccccc1C(=O)NCc1ccco1 | -21 | 54* | 0 | 19 | .
O=C(CCn1cnc2ccccc2c1=O)Nc1cccc(Cl)c1Cl | 2 | -10 | 0 | 2 | .
O=C(Nc1cccc(S(=O)(=O)NC2=NCCC2)c1)C1CC(=O)N(c2ccc3c(c2)OCCO3)C1 (configuration not stated) | -3 | -19 | 0 | 16 | .
CCOC(=O)c1c(C)[nH]c(C(=O)CSc2nnc(-c3ccncc3)n2CC)c1C | -10 | . | 0 | 23 | .
CCOC(=O)C1CCCN(S(=O)(=O)c2ccc(S(=O)(=O)N(CC)CC)cc2)C1 (configuration not stated) | -87 | 48* | 1 | 65 | 22
Cc1c(Cl)cn2c(=O)cc(CN(C)Cc3nc4ccccc4c(=O)[nH]3)nc2c1Cl | -8 | 34* | 0 | 20 | -14
Cc1ccc(S(=O)(=O)NCCc2nnc3ccc(SCC(=O)Nc4nc5ccccc5s4)nn23)cc1 | -18 | 28* | 0 | -11 | -5
CCOC1=C/C(=C/c2c(N)n3nc(S(=O)(=O)CC)sc3nc2=O)C=CC1=O | 6 | 5 | 0 | 2 | .
O=C(NC1CC1)C1CCN(C2CCN(C(=O)/C=C/c3cccc(F)c3F)CC2)CC1 | 1 | -6 | 0 | 15 | .
CC(=O)c1c(C)[nH]c(C(=O)NC(C)c2ccccc2)c1C (configuration not stated) | -13 | 38* | 0 | -2 | -11
O=C(CNS(=O)(=O)c1ccc(F)cc1)N1CCCCCC1 | -6 | -21 | 0 | -24 | .
CCC(C)(C)C1CCc2c(sc(N)c2C(N)=O)C1 (configuration not stated) | 1 | 38* | 0 | -2 | -3
O=C(NCc1ccccn1)NC12CC3CC(CC(C3)C1)C2 | -12 | 3 | 0 | 11 | .
Cc1ccc(-c2nc3ccccc3s2)cc1NC(=S)NC(=O)c1ccccc1 | 8 | . | 0 | -12 | .
